Entries after “also recorded” stand apart in the source; their conditions may differ.
Key:
[1] = Plasma pharmacokinetics of AZD8186 and metabolite M1; type: in vivo, human; conditions: for Effect of the combination partner on the PK of AZD8186 (Cmax, AUC): drug–drug interaction analysis versus AZD8186 monotherapy
[2] = system: patients with advanced solid tumors; test: Phase I safety and tolerability: AEs, SAEs, DLTs; type: in vivo, human
[3] = system: pAKT (S473), pAKT (T308), pGSK3β; test: PD biomarkers of PI3Kβ inhibition in platelet-rich plasma; type: in vivo, human; conditions: pooled 60-mg and 120-mg BID monotherapy cohorts
advanced solid tumors = test: Tumor response by RECIST 1.1; type: in vivo, human
In short: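 Imaging at baseline and every 6 weeks (every 12 weeks for mCRPC) until discontinuation or consent withdrawal. Patients with measurable disease were classed as complete response, partial response, stable disease or progressive disease under RECIST 1.1. Results were summarised descriptively, with percent change from baseline in target lesions.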

PI3Kβ = conditions: cited from earlier work
pAKT (S473) and pPRAS40 = test: IHC of paired tumor biopsies; type: in vivo, human; conditions: six patients, 120-mg BID monotherapy dose expansion
In short: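 Paired fresh biopsies from patients with PTEN-deficient/mutated mCRPC or TNBC, taken at screening and in week 2 after ≥3 consecutive dosing days (preferably 2–4 h post-dose; days 11 or 12 on 5:2, days 11–14 continuous). IHC for pAKT (S473) and pPRAS40 on three non-consecutive sections. Digital image analysis scored membranous pAKT and cytosolic pPRAS40 intensity as H-scores, with percent change from baseline.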

[4] = combined with AZD8186, dose expansion
[5] = combined with AZD8186, dose finding
[6] = non-prostate cancer, dose finding

## CC(=O)O[C@H]1CC[C@@]2(C)C(=CC[C@@H]3[C@@H]2CC[C@]2(C)C(c4cccnc4)=CC[C@@H]32)C1 [Abiraterone acetate, abiraterone acetate, reference compound]
[1]
  Effect of the combination partner on the PK of AZD8186 (Cmax, AUC): little or no effect
[2]; [4]
  Dose interruption of the combination partner, patients: 72.2%
  Dose reduction of the combination partner, patients: 33.3%
[2]; [5]
  Dose interruption of the combination partner, patients: 56.3%
  Dose reduction of the combination partner, patients: 18.8%

## C[C@@H](Nc1cc(F)cc(F)c1)c1cc(C(=O)N(C)C)cc2c(=O)cc(N3CCOCC3)oc12 [AZD8186, (R)-8-(1-(3,5-difluorophenylamino)ethyl)-N,N-dimethyl-2-morpholino-4-oxo-4H-chromene-6-carboxamide]
[3]
  pAKT (S473), pAKT (T308), and pGSK3β in platelet-rich plasma: Substantial reductions
[1]; human, plasma, oral, terminal elimination half-life, overall range, after a single dose
  half-life: 1.4 to 13.8 h
[1]; in vivo
  Effect on the PK of abiraterone acetate: little effect
[1]; single- and multiple-dose administration
  Cmax and AUC versus dose: dose proportional; also recorded: increased with dose
Advanced solid tumors; dose finding
  Duration of RECIST 1.1 partial response: 372 days
Advanced solid tumors; [6]
  RECIST 1.1 best objective response stable disease, patients: 38.9%
  RECIST 1.1 disease progression, patients: 55.6%
Advanced solid tumors; non-prostate cancer, dose finding (120-mg BID; 2:5)
  RECIST 1.1 confirmed partial response, patients: 5.6%
Advanced solid tumors; prostate cancer, dose expansion
  RECIST 1.1 disease progression, patients: 25.0%
Advanced solid tumors; prostate cancer, dose finding
  RECIST 1.1 best objective response stable disease, patients: 37.5%
  RECIST 1.1 disease progression, patients: 62.5%
[2]; dose expansion
  Any AE: 19 (95.0) n (%)
  Any AE causally related to AZD8186 only: 11 (55.0) n (%)
  Any AE leading to discontinuation of AZD8186: 1 (5.0) n (%)
  Any AE leading to dose modification of AZD8186: 0 n (%)
  Any SAE (including deaths): 4 (20.0) n (%)
  Any SAE (including deaths), causally related to AZD8186 only: 2 (10.0) n (%)
  Any SAE causing discontinuation of AZD8186: 0 n (%)
  Any SAE causing discontinuation of AZD8186, causally related to AZD8186 only: 0 n (%)
  Any grade ≥3 AE: 8 (40.0) n (%)
  Any grade ≥3 AE causally related to AZD8186 only: 3 (15.0) n (%)
  Death: 0 n (%)
  Death causally related to AZD8186 only: 0 n (%)
  Dose interruption of AZD8186, patients: 35.0%
  Dose reduction of AZD8186, patients: No dose reductions
[2]; dose finding
  Anemia, grade ≥3 causally related AE, patients: 4.8%
  Any AE: 63 (100.0) n (%)
  Any AE causally related to AZD8186 only: 55 (87.3) n (%)
  Any AE leading to discontinuation of AZD8186: 11 (17.5) n (%)
  Any AE leading to dose modification of AZD8186: 10 (15.9) n (%)
  Any SAE (including deaths): 23 (36.5) n (%)
  Any SAE (including deaths), causally related to AZD8186 only: 10 (15.9) n (%)
  Any SAE causing discontinuation of AZD8186: 6 (9.5) n (%)
  Any SAE causing discontinuation of AZD8186, causally related to AZD8186 only: 5 (7.9) n (%)
  Any grade ≥3 AE: 39 (61.9) n (%)
  Any grade ≥3 AE causally related to AZD8186 only: 20 (31.7) n (%)
  Aspartate aminotransferase increase, grade ≥3 causally related AE, patients: 4.8%
  Colitis, grade ≥3 causally related AE, patients: 4.8%
  Death: 0 n (%)
  Death causally related to AZD8186 only: 0 n (%)
  Diarrhea, AE causally related to AZD8186, patients: 41.3%
  Fatigue, AE causally related to AZD8186, patients: 22.2%
  Hypophosphatemia, grade ≥3 causally related AE, patients: 4.8%
  Maculo-papular rash, grade ≥3 causally related AE, patients: 4.8%
  Nausea, AE causally related to AZD8186, patients: 27.0%
  Vomiting, AE causally related to AZD8186, patients: 23.8%
[2]; dose finding, whole arm
  Dose interruption of AZD8186, patients: 49.2%
  Dose interruption of AZD8186 related to AEs, patients: 38.1%
  Dose reduction of AZD8186, patients: 17.5%
[2]; monotherapy dose expansion, 60-mg BID (5:2) and 120-mg BID (continuous)
  Tolerability: well tolerated
[2]; monotherapy dose finding, 53 evaluable for DLTs
  Patients who experienced a DLT: 7.5%
PI3Kβ
  IC50: 4 nM
pAKT (S473) and pPRAS40
  Patients with substantial reduction in pAKT (S473) membrane fraction: all six patients
  Patients with substantial reduction in pPRAS40: five of the six patients

## C[C@]12C=CC(=O)C=C1CC[C@@H]1[C@@H]2C(=O)C[C@@]2(C)[C@H]1CC[C@]2(O)C(=O)CO [prednisone, reference compound]
[2]; [4]
  Dose interruption of the combination partner, patients: 77.8%
  Dose reduction of the combination partner, patients: 22.2%
[2]; [5]
  Dose interruption of the combination partner, patients: 56.3%
  Dose reduction of the combination partner, patients: 18.8%

## CNC(=O)c1cccc(-c2ccc3c(N4CCOC[C@@H]4C)nc(N4CCOC[C@@H]4C)nc3n2)c1 [Vistusertib, vistusertib, reference compound]
[1]
  Effect of the combination partner on the PK of AZD8186 (Cmax, AUC): not affected
[2]; [5]
  Dose interruption of the combination partner, patients: 60.0%
  Dose reduction of the combination partner, patients: 23.3%
